Results published in ChEMBL document CHEMBL1142684, “Application of a flexible synthesis of (5R)-thiolactomycin to develop new inhibitors of type I fatty acid synthase” (J Med Chem, 2005).
pIC50: −log10 of the molar value. Values after ≈ are worked out from the molar mass of the structure shown.

Columns and labels:
[1] = test system: MCF7; assay: Inhibitory concentration against MCF-7 breast cancer cells in XTT assay (non radioactive assay); format: functional, cell-based, Homo sapiens
Procedure, shortened: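 MCF-7 human breast cancer cells, cytotoxicity measured by XTT cell proliferation assay (nonradioactive). The procedure was adapted from the kit instructions. IC50 is the average of duplicate runs.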

[2] = test system: MCF7; assay: Inhibitory concentration against fatty acid synthesis in MCF-7 breast cancer cells; format: functional, cell-based, Homo sapiens
[3] = molecular target: Fatty acid synthase (Homo sapiens, UniProt P49327); assay: Inhibitory concentration against purified human fatty acid synthase activity in ZR-75-1 breast cancer cells
Procedure, shortened: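 FAS purified from ZR-75-1 human breast cancer cells (2 µg per well). Overall reaction read at 37 °C as malonyl-CoA-dependent NADPH oxidation at 340 nm, every 10 s for 5 min. Average of duplicate runs; neg means IC50 > 50 µg/mL.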

[4] = test system: Mus musculus; assay: Maximum amount of weight loss in Balb/C mice after 7 days of 60 mg/kg intraperitoneal administration; format: functional
Procedure, shortened: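 Balb/C mice were given a single ip dose of 60 mg/kg in 100 µL DMSO (stock 10 mg/mL in DMSO), or vehicle alone. Mice were weighed daily until treated animals returned to pretreatment weight. The value is the maximum weight loss measured over 7 days.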

[5] = Homo sapiens, MCF7, read-out: IC50

Chain of Fatty acid synthase (P49327 whole entry): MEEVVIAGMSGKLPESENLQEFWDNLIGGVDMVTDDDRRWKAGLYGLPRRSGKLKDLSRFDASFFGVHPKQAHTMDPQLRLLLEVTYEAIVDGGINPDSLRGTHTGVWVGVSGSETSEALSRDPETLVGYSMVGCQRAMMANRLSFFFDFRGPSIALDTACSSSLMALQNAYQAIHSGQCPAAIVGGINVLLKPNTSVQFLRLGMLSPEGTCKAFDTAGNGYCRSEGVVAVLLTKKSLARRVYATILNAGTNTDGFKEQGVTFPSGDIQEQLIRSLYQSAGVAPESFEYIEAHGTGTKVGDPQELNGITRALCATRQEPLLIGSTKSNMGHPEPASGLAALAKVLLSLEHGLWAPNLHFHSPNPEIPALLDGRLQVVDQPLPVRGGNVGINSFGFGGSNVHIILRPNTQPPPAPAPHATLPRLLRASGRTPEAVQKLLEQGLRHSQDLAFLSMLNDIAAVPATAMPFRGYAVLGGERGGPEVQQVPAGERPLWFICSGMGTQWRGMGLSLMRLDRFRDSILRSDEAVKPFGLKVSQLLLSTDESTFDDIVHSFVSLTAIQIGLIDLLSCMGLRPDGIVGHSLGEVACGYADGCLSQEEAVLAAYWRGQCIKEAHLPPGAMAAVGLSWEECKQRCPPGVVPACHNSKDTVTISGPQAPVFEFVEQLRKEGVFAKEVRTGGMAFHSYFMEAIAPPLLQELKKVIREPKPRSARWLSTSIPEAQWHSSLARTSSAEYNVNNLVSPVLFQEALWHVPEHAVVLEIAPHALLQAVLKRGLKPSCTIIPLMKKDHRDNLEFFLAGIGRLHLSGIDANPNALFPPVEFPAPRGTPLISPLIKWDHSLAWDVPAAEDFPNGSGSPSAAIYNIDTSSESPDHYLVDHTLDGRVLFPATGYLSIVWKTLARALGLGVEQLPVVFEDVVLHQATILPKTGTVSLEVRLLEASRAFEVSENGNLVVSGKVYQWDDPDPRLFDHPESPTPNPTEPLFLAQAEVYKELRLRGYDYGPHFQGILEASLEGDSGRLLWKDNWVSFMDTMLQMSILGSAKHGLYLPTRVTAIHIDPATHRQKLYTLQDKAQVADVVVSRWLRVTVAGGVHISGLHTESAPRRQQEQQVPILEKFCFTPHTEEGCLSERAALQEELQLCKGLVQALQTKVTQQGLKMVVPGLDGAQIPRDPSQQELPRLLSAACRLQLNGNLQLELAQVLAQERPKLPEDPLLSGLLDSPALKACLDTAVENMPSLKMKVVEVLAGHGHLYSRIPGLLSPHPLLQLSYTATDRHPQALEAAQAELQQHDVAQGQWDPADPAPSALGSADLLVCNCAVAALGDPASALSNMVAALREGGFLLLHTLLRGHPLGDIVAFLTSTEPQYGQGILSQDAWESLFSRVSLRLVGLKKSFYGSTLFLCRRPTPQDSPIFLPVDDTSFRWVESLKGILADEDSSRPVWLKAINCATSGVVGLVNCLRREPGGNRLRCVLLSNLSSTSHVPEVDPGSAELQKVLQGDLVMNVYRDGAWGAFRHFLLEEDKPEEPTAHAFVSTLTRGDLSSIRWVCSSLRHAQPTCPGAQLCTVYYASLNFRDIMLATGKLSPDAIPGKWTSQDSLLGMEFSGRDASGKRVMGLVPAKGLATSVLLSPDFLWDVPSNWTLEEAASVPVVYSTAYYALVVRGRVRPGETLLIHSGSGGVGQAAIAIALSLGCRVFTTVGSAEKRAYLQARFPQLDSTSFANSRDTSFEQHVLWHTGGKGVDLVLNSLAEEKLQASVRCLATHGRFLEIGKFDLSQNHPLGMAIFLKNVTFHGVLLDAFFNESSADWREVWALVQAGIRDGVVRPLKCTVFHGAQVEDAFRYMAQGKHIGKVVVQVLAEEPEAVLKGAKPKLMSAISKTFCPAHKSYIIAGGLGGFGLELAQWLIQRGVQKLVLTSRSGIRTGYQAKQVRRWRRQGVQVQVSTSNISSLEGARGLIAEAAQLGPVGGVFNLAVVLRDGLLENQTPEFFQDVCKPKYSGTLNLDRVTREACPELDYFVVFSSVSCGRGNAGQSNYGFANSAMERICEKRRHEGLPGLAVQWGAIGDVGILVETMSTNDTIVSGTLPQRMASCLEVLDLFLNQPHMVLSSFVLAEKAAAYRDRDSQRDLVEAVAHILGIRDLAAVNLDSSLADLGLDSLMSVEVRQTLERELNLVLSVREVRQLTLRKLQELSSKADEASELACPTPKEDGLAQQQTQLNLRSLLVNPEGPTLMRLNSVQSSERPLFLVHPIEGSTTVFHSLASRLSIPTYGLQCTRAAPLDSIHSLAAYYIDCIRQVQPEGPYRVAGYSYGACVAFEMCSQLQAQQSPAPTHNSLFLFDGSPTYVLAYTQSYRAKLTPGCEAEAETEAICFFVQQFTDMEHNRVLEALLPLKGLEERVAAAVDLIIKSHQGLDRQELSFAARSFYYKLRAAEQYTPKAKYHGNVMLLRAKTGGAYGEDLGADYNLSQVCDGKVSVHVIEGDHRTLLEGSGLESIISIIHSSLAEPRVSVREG

Molecule `CCCCCCCC[C@@]1(C)SC(=O)C=C1OC(=O)OCC` has an IC50 [1, 5] of 15.1 µg/mL (≈ 48 µM), an IC50 [2, 5] of 14.5 µg/mL (≈ 46.1 µM) and a pIC50 [3] of 4.83. It also gave a Weight loss [4] of 7.1%.
With `COC1=CC(=O)S[C@]1(C)Cc1ccccc1` the IC50 [2, 5] was greater than 50 µg/mL and the pIC50 [3] was less than 3.67.
Work on `CCCCCCCC[C@@]1(C)SC(O)=CC1=O` yielded an IC50 [1, 5] of 17.6 µg/mL (≈ 72.6 µM), an IC50 [2, 5] of 12.6 µg/mL (≈ 52 µM) and a pIC50 [3] of 4.78. It also gave a Weight loss [4] of 2%.
In the case of `CCCCCCCC[C@@]1(C)SC(O)=C(C(C)=O)C1=O`, the IC50 [1, 5] was 12.5 µg/mL (≈ 43.9 µM), the IC50 [2, 5] was 12 µg/mL (≈ 42.2 µM) and the pIC50 [3] was less than 3.75. It also gave a Weight loss [4] of 8.2%.
`CCCCCC[C@@]1(C)SC(=O)C=C1OCC(=O)NCCCBr` gave an IC50 [1, 5] of 21 µg/mL (≈ 53.5 µM), an IC50 [2, 5] of 6.7 µg/mL (≈ 17.1 µM) and a pIC50 [3] of less than 3.89.
`CCCCCC[C@@]1(C)SC(O)=CC1=O` was tested, and the IC50 [1, 5] was greater than 80 µg/mL, the IC50 [2, 5] was 16.5 µg/mL (≈ 77 µM) and the pIC50 [3] was less than 3.63.
For `C/C=C/C(C)=C/[C@@]1(C)SC(O)=CC1=O`, the IC50 [1, 5] was greater than 80 µg/mL, the IC50 [2, 5] was 17.3 µg/mL (≈ 82.3 µM) and the pIC50 [3] was less than 3.62. The Weight loss [4] was 4.1%.
With `C=CCOC1=C(C)C(=O)S[C@]1(C)CCCCCCCC` the IC50 [1, 5] was 34.7 µg/mL (≈ 117 µM), the IC50 [2, 5] was greater than 50 µg/mL and the pIC50 [3] was less than 3.77.
For `CCCCCCCC[C@@]1(C)SC(O)=C(C(C)O)C1=O` (stereo in doubt; 29), the IC50 [1, 5] was 23.9 µg/mL (≈ 83.4 µM), the IC50 [2, 5] was 17.6 µg/mL (≈ 61.4 µM) and the pIC50 [3] was 4.70. For the same molecule, the Weight loss ([4]; 60 mg/kg) was 3.5%.
For `CCCCCCCC[C@@]1(C)SC(=O)C(C)=C1OC`, the IC50 [1, 5] was 17.3 µg/mL (≈ 64 µM), the IC50 [2, 5] was greater than 50 µg/mL and the pIC50 [3] was less than 3.73.
With `CCCCCC[C@@]1(C)SC(=O)C=C1OCC(=O)NCC(=O)OC` the IC50 [1, 5] was 40.5 µg/mL (≈ 118 µM), the IC50 [2, 5] was 9.8 µg/mL (≈ 28.5 µM) and the pIC50 [3] was less than 3.84.
`CCCCCCCC[C@@]1(C)SC(O)=C(C(C)O)C1=O` (stereo in doubt; 30) gave an IC50 ([1]; mcf7) of 21 µg/mL (≈ 73.3 µM), an IC50 ([2]; mcf7) of 21.7 µg/mL (≈ 75.8 µM) and a pIC50 [3] of 4.94. The Weight loss ([4]; 60 mg/kg) was 0.2%.
Molecule `CC/C=C/C=C/[C@@]1(C)SC(O)=CC1=O` has an IC50 [1, 5] greater than 80 µg/mL, an IC50 [2, 5] of 16.9 µg/mL (≈ 80.4 µM) and a pIC50 [3] of less than 3.62. The Weight loss [4] was 3.2%.
`CCCCCC[C@@]1(C)SC(=O)C=C1OC` gave an IC50 [1, 5] of 9.4 µg/mL (≈ 41.2 µM), an IC50 [2, 5] of 14 µg/mL (≈ 61.3 µM) and a pIC50 [3] of less than 3.66.
For `CCCCCCCC[C@@]1(C)SC(O)=C(C(=O)OC)C1=O`, the IC50 [1, 5] was 47.2 µg/mL (≈ 157 µM), the IC50 [2, 5] was 18.7 µg/mL (≈ 62.2 µM) and the pIC50 [3] was less than 3.78.
Molecule `C=CCC1(C)C(=O)S[C@](C)(CCCCCCCC)C1=O` (some centres undefined) has an IC50 [1, 5] of 40.5 µg/mL (≈ 137 µM), an IC50 [2, 5] greater than 50 µg/mL and a pIC50 [3] of less than 3.77.
Work on `CCCCCCCC[C@@]1(C)SC(O)=C(C)C1=O` yielded an IC50 [1, 5] of 48 µg/mL (≈ 187 µM), an IC50 [2, 5] of 16.5 µg/mL (≈ 64.3 µM) and a pIC50 [3] of 3.72. For the same molecule, the Weight loss [4] was 0%.
In the case of `CCCCCC[C@@]1(C)SC(=O)C=C1OCC(=O)NCC(=O)O`, the IC50 [2, 5] was 6.6 µg/mL (≈ 20 µM), the pIC50 [3] was less than 3.82 and the Weight loss [4] was 3.5%.
For `CCCCCCCC[C@@]1(C)SC(=O)C=C1OCC(=O)O`, the IC50 [2, 5] was 13.8 µg/mL (≈ 45.9 µM) and the pIC50 [3] was less than 3.78.
`C=CCOC(=O)OC1=CC(=O)S[C@]1(C)CCCCCCCC` gave an IC50 [1, 5] of 37.3 µg/mL (≈ 114 µM), an IC50 [2, 5] of 14.2 µg/mL (≈ 43.5 µM) and a pIC50 [3] of 4.68. It also gave a Weight loss [4] of 3.4%.
With `C=CCC1=C(O)S[C@](C)(CCCCCCCC)C1=O` the IC50 [1, 5] was 44.4 µg/mL (≈ 157 µM), the IC50 [2, 5] was 34.8 µg/mL (≈ 123 µM) and the pIC50 [3] was 5.00.
`CCCC/C=C/C=C/[C@@]1(C)SC(O)=CC1=O` gave an IC50 [1, 5] of 60 µg/mL (≈ 252 µM), an IC50 [2, 5] of 22.6 µg/mL (≈ 94.8 µM) and a pIC50 [3] of 4.44. The Weight loss [4] was 11%.
In the case of `C=C/C(C)=C/[C@@]1(C)SC(=O)C=C1O`, the IC50 [1, 5] was greater than 80 µg/mL, the pIC50 [3] was 4.37 and the Weight loss [4] was 7.8%.
`C=C/C(C)=C/[C@@]1(C)SC(=O)C(C)=C1O` (stereo in doubt; form 2) [THIOLACTOMYCIN] showed an IC50 ([2]; mcf7) of 41.8 µg/mL (≈ 199 µM), a pIC50 [3] of 3.85 and a Weight loss [4] of 2.6%.
`CCCCCC[C@@]1(C)SC(=O)C=C1OCC(=O)OCC` was tested, and the IC50 [1, 5] was 39.6 µg/mL (≈ 132 µM), the IC50 [2, 5] was 14.2 µg/mL (≈ 47.3 µM) and the pIC50 [3] was less than 3.78.
With `C=C/C(C)=C/[C@@]1(C)SC(=O)C(C)=C1O` (stereo in doubt; form 1) [THIOLACTOMYCIN] the IC50 [1, 5] was greater than 80 µg/mL, the IC50 [2, 5] was 38.4 µg/mL (≈ 183 µM) and the pIC50 [3] was 4.00.
`CCCCCC[C@@]1(C)SC(=O)C=C1OCCCCCl` was tested, and the IC50 [1, 5] was 20.8 µg/mL (≈ 68.2 µM), the IC50 [2, 5] was 8.6 µg/mL (≈ 28.2 µM) and the pIC50 [3] was less than 3.79.
`CCCCCCCC[C@@]1(C)SC(=O)C=C1OC(=O)CC` was tested, and the IC50 [1, 5] was 26.8 µg/mL (≈ 89.8 µM), the IC50 [2, 5] was 22.6 µg/mL (≈ 75.7 µM) and the pIC50 [3] was less than 3.78.
`C=CCC1(CC=C)C(=O)S[C@](C)(CCCCCCCC)C1=O` showed an IC50 [1, 5] of 40.5 µg/mL (≈ 126 µM), an IC50 [2, 5] greater than 50 µg/mL and a pIC50 [3] of less than 3.81.
Molecule `C=CCOC1=CC(=O)S[C@]1(C)CCCCCC` has an IC50 [1, 5] of 9 µg/mL (≈ 35.4 µM), an IC50 [2, 5] greater than 50 µg/mL and a pIC50 [3] of less than 3.71.
With `C=CCNC(=O)COC1=CC(=O)S[C@]1(C)CCCCCCCC` the IC50 [1, 5] was 12.1 µg/mL (≈ 35.6 µM), the IC50 [2, 5] was greater than 50 µg/mL and the pIC50 [3] was less than 3.83. The Weight loss [4] was 2.4%.
`C#CCOC1=CC(=O)S[C@]1(C)CCCCCC` showed an IC50 [1, 5] of 8.9 µg/mL (≈ 35.3 µM), an IC50 [2, 5] of 21.9 µg/mL (≈ 86.8 µM) and a pIC50 [3] of less than 3.70.
In the case of `CCCCCCCC[C@@]1(C)SC(=O)C=C1OCC(=O)OCC`, the IC50 [1, 5] was 35.3 µg/mL (≈ 107 µM), the IC50 [2, 5] was 10.8 µg/mL (≈ 32.9 µM) and the pIC50 [3] was less than 3.82. For the same molecule, the Weight loss [4] was 2.7%.
`C=CCOC1=CC(=O)S[C@]1(C)CCCCCCCC` showed an IC50 [1, 5] of 14.5 µg/mL (≈ 51.3 µM), an IC50 [2, 5] greater than 50 µg/mL and a pIC50 [3] of less than 3.75.
`CCCCCCCC[C@@]1(C)SC(=O)C=C1OC(=O)OC` gave an IC50 [1, 5] of 21.6 µg/mL (≈ 71.9 µM), an IC50 [2, 5] of 10.7 µg/mL (≈ 35.6 µM) and a pIC50 [3] of 5.16. It also gave a Weight loss [4] of 6.1%.
Molecule `CCCCCCCC[C@@]1(C)SC(O)=C(C(=O)C(F)(F)F)C1=O` has an IC50 [1, 5] of 18.4 µg/mL (≈ 54.4 µM), an IC50 [2, 5] of 14.7 µg/mL (≈ 43.4 µM) and a pIC50 [3] of 3.92.
For `CCCCCCCC[C@@]1(C)SC(=O)C=C1OCCCCCl`, the IC50 [1, 5] was 35.3 µg/mL (≈ 106 µM), the IC50 [2, 5] was greater than 50 µg/mL and the pIC50 [3] was less than 3.82.
`CCCCCCCC[C@@]1(C)SC(=O)C=C1OC` was tested, and the IC50 [1, 5] was 16.4 µg/mL (≈ 64 µM), the IC50 [2, 5] was greater than 50 µg/mL and the pIC50 [3] was less than 3.71.
`C[C@]1(Cc2ccccc2)SC(O)=CC1=O` gave an IC50 [1, 5] greater than 80 µg/mL, an IC50 [2, 5] greater than 50 µg/mL and a pIC50 [3] of less than 3.64. It also gave a Weight loss [4] of 1.6%.
